The record followed here is PMC4814157 (ACS chemical biology, 2011).

The target of assay [1] is T1, Scp1 (Homo sapiens, UniProt Q9GZU7).
T1 sequence (Q9GZU7 77-256): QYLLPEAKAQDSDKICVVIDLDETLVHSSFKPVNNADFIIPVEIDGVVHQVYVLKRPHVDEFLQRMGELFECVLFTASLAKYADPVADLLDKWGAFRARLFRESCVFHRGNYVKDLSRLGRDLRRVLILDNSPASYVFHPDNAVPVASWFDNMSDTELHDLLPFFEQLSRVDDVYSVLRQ
As to the kind of experiment: Concentration-response assay of rabeprazole analogues on Scp1. In kind it is biochemical.

Assay [2] concerns the target T1, Scp1. As to the kind of experiment: Differential scanning fluorimetry, thermal stability of Scp1. In kind it is binding. The following applies: 20 µM protein, 100 µM rabeprazole; 57.8 °C in absence of compound. A general note: Differential scanning fluorimetry follows unfolding on heating by fluorescence.
Assay [3] has as its target T1, Scp1. Briefly: Malachite green assay with CTD-derived phosphorylated peptide. In kind it is biochemical. Put shortly:
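Human Scp1 (residues 77–256, E. coli BL21(DE3)-expressed, Ni-NTA purified), 5 ng, acting on a 17-mer Ser5-phosphorylated CTD peptide. Reaction ran 3 min at 37 °C, was quenched with malachite green reagent, and read at 620 nm. IC50 used substrate near Km with 0–100 µM inhibitor. Km came from peptide at 0.01–0.4 mM; Ki from peptide titrations without and with inhibitor.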

The test system of assay [4] is Scp1 F106E mutant. As to the kind of experiment: pNPP assay, Scp1 F106E mutant. In kind it is biochemical, human. In outline:
(§1)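 Point mutants of human Scp1 (residues 77–256; E. coli BL21(DE3), Ni-NTA purified), 50 ng each. Each was preincubated with inhibitor 10 min at RT in pH 5.5 Tris-acetate buffer with 10 mM MgCl2, 0.02% Triton X-100, 1% DMSO. pNPP near Km was added and hydrolysis ran 10–15 min at 37 °C. Reactions were quenched with 0.25 N NaOH and read at 410 nm. IC50 was fitted from concentration–response curves (0–100 µM inhibitor).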

Assay [5] concerns the target T2, bacteriophage λ Ser/Thr phosphoprotein phosphatase (λPPase) (Escherichia phage lambda, UniProt P03772).
T2 sequence (P03772 1-221): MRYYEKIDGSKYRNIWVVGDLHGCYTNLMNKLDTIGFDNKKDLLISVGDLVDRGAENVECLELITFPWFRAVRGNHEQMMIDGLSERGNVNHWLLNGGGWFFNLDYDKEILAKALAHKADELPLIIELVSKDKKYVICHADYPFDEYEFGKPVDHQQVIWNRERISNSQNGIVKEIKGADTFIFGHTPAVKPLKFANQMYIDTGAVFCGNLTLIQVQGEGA
As to the kind of experiment: Inhibition of λPPase. In kind it is biochemical. The settings on record: up to 1 mM concentration (data not shown).

For assay [6], the target named is T3, Scp1 V127A mutant (Homo sapiens, UniProt Q9GZU7, V127A).
T3 sequence (Q9GZU7 77-256 V127A): T1 sequence (Q9GZU7 77-256) with V51A
Briefly: pNPP assay, Scp1 V127A mutant. In kind it is biochemical. Put shortly:
as §1

Assay [7] has as its system Scp1 Tyr158 to Ala mutant. As to the kind of experiment: pNPP assay, Scp1 Tyr158 to Ala mutant. In kind it is biochemical, human. In outline:
as §1

The target in assay [8] is T4, S. pombe Fcp1 (Schizosaccharomyces pombe, UniProt Q9P376).
T4 sequence (Q9P376 148-641): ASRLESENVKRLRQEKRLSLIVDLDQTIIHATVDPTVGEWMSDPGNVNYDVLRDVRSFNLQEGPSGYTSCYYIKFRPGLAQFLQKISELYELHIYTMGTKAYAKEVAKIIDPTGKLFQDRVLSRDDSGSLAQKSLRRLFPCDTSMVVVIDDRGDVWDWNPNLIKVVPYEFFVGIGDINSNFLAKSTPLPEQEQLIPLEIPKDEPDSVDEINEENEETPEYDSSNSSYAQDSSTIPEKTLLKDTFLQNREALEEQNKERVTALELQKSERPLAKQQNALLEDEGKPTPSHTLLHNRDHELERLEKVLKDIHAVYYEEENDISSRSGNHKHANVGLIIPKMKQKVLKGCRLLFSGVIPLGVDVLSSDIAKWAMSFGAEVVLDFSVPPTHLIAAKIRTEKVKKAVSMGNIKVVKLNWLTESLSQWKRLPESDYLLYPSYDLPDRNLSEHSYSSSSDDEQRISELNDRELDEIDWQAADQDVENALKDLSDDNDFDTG
Briefly: pNPP assay, concentration-response on Fcp1. In kind it is biochemical. The settings on record: up to 0.1 mM rabeprazole, substrate comparable to Km.

Assay [9] addresses T1, Scp1. Briefly: pNPP assay of Scp1 phosphatase activity. In kind it is biochemical.
Assay [10] deals with T5, human Dullard (Homo sapiens, UniProt O95476).
T5 sequence (O95476 46-244): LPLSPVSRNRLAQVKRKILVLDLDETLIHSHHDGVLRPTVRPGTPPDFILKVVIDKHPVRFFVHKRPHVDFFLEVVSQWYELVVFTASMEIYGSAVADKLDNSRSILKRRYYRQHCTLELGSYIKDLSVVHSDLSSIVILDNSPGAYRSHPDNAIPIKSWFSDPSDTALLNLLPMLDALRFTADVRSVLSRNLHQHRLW
Briefly: pNPP assay, concentration-response on Dullard. The settings on record: up to 0.1 mM rabeprazole, substrate comparable to Km. In kind it is biochemical.

In assay [11] the target is T6, Scp1 L155A mutant (Homo sapiens, UniProt Q9GZU7, L155A).
T6 sequence (Q9GZU7 77-256 L155A): T1 sequence (Q9GZU7 77-256) with L79A
As to the kind of experiment: pNPP assay, Scp1 L155A mutant. In kind it is biochemical. Put shortly: as §1

In assay [12] the target is T7, Scp1 K157A mutant (Homo sapiens, UniProt Q9GZU7, K157A).
T7 sequence (Q9GZU7 77-256 K157A): T1 sequence (Q9GZU7 77-256) with K81A
Briefly: pNPP assay, Scp1 K157A mutant. In kind it is biochemical. Put shortly: as §1

Residue numbers refer to the chain shown, from its start. “Also recorded” adds a separate entry of the source.

Usually IC50 stands for the midpoint of a concentration-inhibition curve. Low readings indicate inhibition by little substance, high ones a need for much substance. In general, Ki refers to a measure of affinity in units of concentration, obtained from inhibition or displacement. A low value points to a stronger hold on the target.

`COCCCOc1cc[n+]([O-])c(C[S+]([O-])c2nc3ccccc3[nH]2)c1C` (stereo not drawn) [Rabeprazole N-oxide]: in [1], the “inhibition of Scp1” value was “no inhibition”.
Still for that read-out and setting: next, `COCCCOc1ccnc(CS(=O)(=O)c2nc3ccccc3[nH]2)c1C` [Rabeprazole sulfone]: “did not show any inhibition”; `Cc1c(OCC(F)(F)F)ccnc1C[S+]([O-])c1nc2ccccc2[nH]1` (stereo not drawn) [lansoprazole]: “no inhibition; also recorded: does not inhibit”.
On to `COCCCOc1ccnc(C[S+]([O-])c2nc3ccccc3[nH]2)c1C` (stereo not drawn) [rabeprazole], for which the “melting temperature of Scp1 in the presence of the compound” value in assay [2] turned out to be 59.1 °C. The results for the half-maximal inhibitory concentration (IC50) in [3] and in assay [9] were 9 ± 3 µM and 4 ± 0.7 µM, respectively. The affinity in assay [3] corresponds to a Ki of 5 ± 1 µM. The mechanism of inhibition entry in assay [3] (CTD-derived phosphorylated peptide as the substrate) is on record as “competitive inhibitor”; in assay [9] (against pNPP), “mixed inhibitor”. For the same molecule, in assay [4], the “increase of IC50 versus wildtype Scp1” value was “at least 10 fold”. For the same molecule, the “inhibition of λPPase” value in [5] is reported as “no inhibition”. Further, the “change of IC50 versus wildtype Scp1” value in [6], in assay [11] and in assay [12] was “moderately increased IC50” in each case. Besides, the “loss of inhibition versus wildtype Scp1” value in assay [7] is listed as “at least 10 fold”. Also, in assay [8], the “inhibition of Fcp1” value is “no inhibition”. Also, the “Ki′” value in assay [9] (pNPP as the substrate, steady-state kinetics) is 10 ± 2 µM. Moreover, the “inhibition of Dullard” value in assay [10] was “no inhibition”.
